Experiments:
[1] = molecular target: PI3-kinase p110-delta/p85-alpha (Homo sapiens, UniProt O00329); test: Inhibition of full length recombinant human N-terminal His6-tagged PI3K p110delta/human p85alpha expressed in baculovirus infected sf21 cells using PIP2 as substrate preincubated for 30 mins followed by substrate addition by HTRF assay
[2] = molecular target: T1, Phosphatidylinositol 4,5-bisphosphate 3-kinase catalytic subunit delta isoform (Homo sapiens, UniProt O00329); test: Inhibition of PI3Kdelta in human THP1 cells assessed as reduction in MCSF-stimulated akt phosphorylation at Thr308 preincubated for 30 mins followed by MCSF stimulation for 3 mins by ELISA; format: cell-based, THP-1
T1 sequence (O00329 whole entry): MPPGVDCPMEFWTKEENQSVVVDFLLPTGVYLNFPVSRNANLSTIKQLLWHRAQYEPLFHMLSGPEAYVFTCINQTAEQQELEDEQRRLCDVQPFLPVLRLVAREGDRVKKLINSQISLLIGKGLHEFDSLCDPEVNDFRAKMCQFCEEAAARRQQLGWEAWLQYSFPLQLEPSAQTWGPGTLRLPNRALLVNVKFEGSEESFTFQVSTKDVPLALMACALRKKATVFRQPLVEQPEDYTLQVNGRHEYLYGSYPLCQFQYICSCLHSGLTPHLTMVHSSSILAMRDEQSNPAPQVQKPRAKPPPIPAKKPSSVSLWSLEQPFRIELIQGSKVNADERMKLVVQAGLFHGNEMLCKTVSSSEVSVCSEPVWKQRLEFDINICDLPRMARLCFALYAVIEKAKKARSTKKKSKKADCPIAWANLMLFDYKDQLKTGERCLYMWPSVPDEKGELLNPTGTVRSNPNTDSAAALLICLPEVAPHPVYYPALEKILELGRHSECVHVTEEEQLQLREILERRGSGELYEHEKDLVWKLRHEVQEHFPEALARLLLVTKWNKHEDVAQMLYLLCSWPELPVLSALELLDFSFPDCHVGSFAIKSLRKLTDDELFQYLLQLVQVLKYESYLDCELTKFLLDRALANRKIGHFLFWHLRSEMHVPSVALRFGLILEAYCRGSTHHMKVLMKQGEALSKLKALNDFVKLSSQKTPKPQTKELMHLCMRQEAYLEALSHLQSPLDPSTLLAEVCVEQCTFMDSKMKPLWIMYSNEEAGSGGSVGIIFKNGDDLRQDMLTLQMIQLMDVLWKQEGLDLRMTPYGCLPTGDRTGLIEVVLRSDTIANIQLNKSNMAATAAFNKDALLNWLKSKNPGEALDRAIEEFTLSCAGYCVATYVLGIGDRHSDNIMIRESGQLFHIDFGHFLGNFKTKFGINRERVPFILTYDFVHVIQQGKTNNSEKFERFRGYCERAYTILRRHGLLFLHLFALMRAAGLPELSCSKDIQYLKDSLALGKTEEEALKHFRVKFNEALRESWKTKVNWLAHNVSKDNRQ
Outline: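 THP-1 cells exposed to compound for 30 min, then stimulated with MCSF at EC80 for 3 min; lysates assayed by ELISA for pAkt (Thr308).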

[3] = Drug metabolism in human liver microsomes assessed as disappearance of parent compound at 5 uM after 30 mins in presence of NADPH by UPLC-MS/MS analysis
[4] = Drug metabolism in rat liver microsomes assessed as disappearance of parent compound at 5 uM after 30 mins in presence of NADPH by UPLC-MS/MS analysis
[5] = Half life in Wistar rat at 1 mg/kg, iv; format: ADME, organism-based; settings: in vivo
[6] = Clearance in Wistar rat at 1 mg/kg, iv; settings: in vivo
[7] = Volume of distribution at steady state in Wistar rat at 1 mg/kg, iv; format: ADME, organism-based; settings: in vivo, read-out: Vdss
[8] = AUC in Wistar rat at 1 mg/kg, iv; format: ADME, organism-based; settings: in vivo
Outline: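 Wistar rats received a single 1 mg/kg intravenous dose. Plasma samples were collected and AUC was calculated from them, along with half-life, clearance and steady-state volume of distribution. Values are means of two animals (n=2).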

[9] = Apparent volume of distribution in Wistar rat at 1 mg/kg, iv; format: ADME, organism-based; settings: in vivo, read-out: Vz
[10] = Half life in Beagle dog at 1 mg/kg, iv through bolus administration; format: ADME, organism-based, Canis lupus familiaris; settings: in vivo
[11] = Oral bioavailability in Wistar rat at 1 mg/kg administered via gavage; format: ADME, organism-based; settings: in vivo
Rattus norvegicus [12] = test: In vivo inhibition of PI3Kdelta in Wistar rat assessed as reduction in ConA-induced increase in plasma IL2 production administered through oral gavage 1 hr prior to ConA measured 90 mins post ConA challenge by ELISA; format: functional; settings: read-out: ID50 (the source's name)
Rattus norvegicus [13] = test: Anti-inflammatory activity in Brown Norway rat assessed as reduction in OVA-induced eosinophil infilteration to bronchoalveolar lavage administered orally bid 1 hr prior to OVA challenge on day 14 and 6 hrs post OVA challenge on day 21 measured 24 hrs post last OVA challenge by microscopic method; format: functional; settings: po, read-out: ID50 (the source's name)
[14] = AUC in Beagle dog at 1 mg/kg, iv through bolus administration; format: ADME, organism-based, Canis lupus familiaris; settings: in vivo
[15] = Apparent volume of distribution in Beagle dog at 1 mg/kg, iv through bolus administration; format: ADME, organism-based, Canis lupus familiaris; settings: in vivo, read-out: Vz
[16] = Clearance in Beagle dog at 1 mg/kg, iv through bolus administration; settings: in vivo

PI3-kinase p110-delta/p85-alpha, sequence (P27986 whole entry, one chain of several, canonical isoform): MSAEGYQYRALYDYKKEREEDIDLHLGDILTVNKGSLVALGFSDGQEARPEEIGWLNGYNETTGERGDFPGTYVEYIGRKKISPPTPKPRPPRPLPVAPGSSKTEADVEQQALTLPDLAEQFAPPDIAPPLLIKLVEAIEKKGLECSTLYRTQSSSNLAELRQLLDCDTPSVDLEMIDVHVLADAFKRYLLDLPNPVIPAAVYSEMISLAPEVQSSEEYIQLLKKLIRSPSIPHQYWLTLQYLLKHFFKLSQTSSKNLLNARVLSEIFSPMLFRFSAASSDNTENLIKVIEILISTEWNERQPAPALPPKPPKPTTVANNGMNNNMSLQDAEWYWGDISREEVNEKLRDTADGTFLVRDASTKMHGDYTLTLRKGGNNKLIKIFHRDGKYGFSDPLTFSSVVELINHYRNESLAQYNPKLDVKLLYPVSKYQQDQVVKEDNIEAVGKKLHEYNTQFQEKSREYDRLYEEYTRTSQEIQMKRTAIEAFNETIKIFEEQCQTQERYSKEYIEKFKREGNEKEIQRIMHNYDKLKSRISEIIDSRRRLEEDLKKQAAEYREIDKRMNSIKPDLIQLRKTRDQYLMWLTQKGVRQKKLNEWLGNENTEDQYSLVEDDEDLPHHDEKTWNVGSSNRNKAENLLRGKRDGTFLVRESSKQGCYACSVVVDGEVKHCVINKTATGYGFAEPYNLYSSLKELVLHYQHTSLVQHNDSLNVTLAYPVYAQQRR

| SMILES | IC50 [1] [nM] | IC50 [2] [nM] | metabolised at 0.5 h, 5 µM [3] [%] | metabolised at 0.5 h, 5 µM [4] [%] | also measured |
| --- | --- | --- | --- | --- | --- |
| Cc1ccccc1-n1c(Cn2cnc3c(N)ncnc32)nn2ccc(C)c2c1=O | 110 |  |  |  |  |
| C[C@H](Nc1ccnc2ccnn12)c1nn2cccc2c(=O)n1-c1ccccc1 | 60 |  | 86 | 100 |  |
| Cc1ccn2nc(C(C)n3cnc4c(N)ncnc43)n(-c3ccccc3)c(=O)c12 (stereo not given) | 75 |  |  |  |  |
| C[C@H](Nc1cc(N)ncn1)c1nn2cccc2c(=O)n1-c1ccccc1 | 1200 |  |  |  |  |
| C[C@H](Nc1ncnc2[nH]ccc12)c1nn2cccc2c(=O)n1-c1ccccc1 | 52 | 150 | 49 | 44 |  |
| N#Cc1c(N)ncnc1N1CC(F)(F)C[C@H]1c1nn2cccc2c(=O)n1-c1ccccc1 | 31 | 370 | 35 | 30 |  |
| C[C@H](Nc1ncnc(N)c1F)c1nn2cccc2c(=O)n1-c1ccccc1 | 73 | 210 |  |  |  |
| N#Cc1c(N)ncnc1NC(CC(F)(F)F)c1nn2cccc2c(=O)n1-c1ccccc1 (stereo not given) | 610 | 1600 |  |  |  |
| N#Cc1c(N)ncnc1NC1(c2nn3cccc3c(=O)n2-c2ccccc2)CC1 | 3400 |  |  |  |  |
| C[C@H](Nc1ncnc(N)c1C#N)c1nn2ccnc2c(=O)n1-c1ccccc1 | 57 | 210 | 23 | 14 |  |
| CC[C@@H](Nc1ncnc2[nH]cnc12)c1nn2cccc2c(=O)n1-c1ccccc1 | 1800 |  | 30 | 32 |  |
| CC[C@H](Nc1ncnc2[nH]cnc12)c1nc2cccc(F)c2c(=O)n1-c1ccccc1 [IDELALISIB] |  |  |  |  | Vd [9]: 2.2 L/kg; half-life [10]: 1.6 h; bioavailability [11]: 68%; ED50 (Rattus norvegicus [12]): 1.6 mg/kg; ED50 (Rattus norvegicus [13]): 15 mg/kg; AUC [14]: 924 ng·h/mL; half-life [5]: 0.8 h; Vd [15]: 2.5 L/kg; AUC [8]: 512 ng·h/mL |
| C[C@H](Nc1ncnc(N)c1C#N)c1nn2cccc2c(=O)n1-c1ccccc1 |  |  | 24 | 15 | half-life [5]: 0.9 h; clearance [6]: 43.5 mL/min/kg; Vd [7]: 1.9 L/kg; AUC [8]: 386 ng·h/mL |
| C[C@H](Nc1nc(N)nc(N)n1)c1nn2cccc2c(=O)n1-c1ccccc1 | 91 | 76 | 33 | 25 |  |
| C[C@H](Nc1ncnc(N)c1C#N)c1nn2c(C(F)(F)F)ccc2c(=O)n1-c1ccccc1 | 71 | 380 |  |  |  |

Now from value to compound, other results behind:

| IC50 [1] [nM] | IC50 [2] [nM] | metabolised at 0.5 h, 5 µM [3] [%] | metabolised at 0.5 h, 5 µM [4] [%] | SMILES | also measured |
| --- | --- | --- | --- | --- | --- |
| 13 | 51 | 31 | 24 | N#Cc1c(N)ncnc1NC(CO)c1nn2cccc2c(=O)n1-c1ccccc1 (single isomer, unassigned) |  |
| 4.8 | 16 | 7 |  | N#Cc1c(N)ncnc1N[C@@H](CCO)c1nn2cccc2c(=O)n1-c1ccccc1 | half-life [5]: 1.1 h; clearance [6]: 36.8 mL/min/kg; Vd [7]: 1.6 L/kg; AUC [8]: 450 ng·h/mL |
| 4.3 | 35 | 23 | 7 | C[C@H](Nc1ncnc(N)c1C#N)c1nn2ccc(CO)c2c(=O)n1-c1ccccc1 |  |
| 17 | 51 | 34 | 23 | C[C@H](Nc1ncnc(N)c1C#N)c1nn2cc(F)cc2c(=O)n1-c1ccccc1 |  |
| 10 | 7 | 30 | 18 | C[C@H](Nc1ncnc2[nH]cnc12)c1nn2cccc2c(=O)n1-c1ccccc1 |  |
| 8.8 | 11 | 82 | 54 | Cc1ccc2c(=O)n(-c3ccccc3)c([C@H](C)Nc3ncnc(N)c3C#N)nn12 |  |
| 25 |  | 49 | 38 | CC[C@H](Nc1ncnc2[nH]cnc12)c1nn2cccc2c(=O)n1-c1ccccc1 |  |
| 4.6 | 6.6 | 48 | 46 | N#Cc1c(N)ncnc1N1CCC[C@H]1c1nn2cccc2c(=O)n1-c1ccccc1 |  |
| 4 | 11 | 22 | 24 | C[C@H](Nc1ncnc(N)c1C#N)c1nn2c(C#N)ccc2c(=O)n1-c1ccccc1 |  |
| 1.1 | 3.8 | 13 | 9 | C[C@H](Nc1ncnc(N)c1C#N)c1nn2ccc(F)c2c(=O)n1-c1ccccc1 |  |
| 9 | 47 | 58 | 48 | C[C@H](Nc1ncnc2[nH]cc(F)c12)c1nn2cccc2c(=O)n1-c1ccccc1 |  |
| 12 |  | 43 | 51 | C[C@H](Nc1ncnc(N)c1C(F)(F)F)c1nn2cccc2c(=O)n1-c1ccccc1 |  |
| 3 |  | 37 | 16 | C[C@H](Nc1ncnc(N)c1C#N)c1nn2ccc(C(F)(F)F)c2c(=O)n1-c1ccccc1 | Vd [9]: 2.4 L/kg; half-life [10]: 4.2 h; bioavailability [11]: 113%; AUC [14]: 3940 ng·h/mL; half-life [5]: 3.3 h; Vd [15]: 1.5 L/kg; clearance [6]: 8.6 mL/min/kg; AUC [8]: 2040 ng·h/mL; clearance [16]: 4.2 mL/min/kg |
| 3.1 | 6.5 | 26 | 30 | C[C@H](Nc1nc(N)nc2[nH]cnc12)c1nn2cccc2c(=O)n1-c1ccccc1 |  |
| 11 | 18 | 32 | 32 | CC[C@H](Nc1ncnc(N)c1C#N)c1nn2cccc2c(=O)n1-c1ccccc1 |  |
| 1.1 | 1.6 | 80 | 44 | Cc1ccn2nc([C@H](C)Nc3ncnc(N)c3C#N)n(-c3ccccc3)c(=O)c12 |  |

From ChEMBL document CHEMBL3872285, “Discovery of a Potent, Selective, and Orally Available PI3Kδ Inhibitor for the Treatment of Inflammatory Diseases” (ACS Med Chem Lett, 2017)
